Columns and labels:
[1] = test system: SK-BR-3; experiment: Cytotoxicity against human SK-BR-3 cells after 72 hrs by SRB assay; format: functional; conditions: SK-BR-3, 72 h, read-out: ED50 (the source's name)
How it was run: (§1)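 Cells grown in RPMI-1640 with 10% FBS, penicillin, streptomycin and amphotericin B at 37 °C, 5% CO2, then trypsinized and seeded in 96-well plates. Compounds were added from DMSO-diluted stock and incubated 72 h after attachment. Cells were TCA-fixed, stained with 0.4% SRB and read at 515 nm. ED50 is the concentration halving net protein increase, averaged from at least two independent determinations with SEM.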

[2] = Cytotoxicity against human vincristine-resistant KBVIN after 72 hrs by SRB assay; format: functional; conditions: read-out: ED50 (the source's name); how it was run: as §1
[3] = test system: A549; experiment: Cytotoxicity against human A549 after 72 hrs by SRB assay; format: functional; conditions: A549, 72 h, read-out: ED50 (the source's name); how it was run: as §1
[4] = test system: SK-BR-3; experiment: Cytotoxicity against human SK-BR-3 cells after 72 hrs by MTT assay; format: functional; conditions: SK-BR-3, 72 h, read-out: ED50 (the source's name)
How it was run: (§2)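 MTT read-out: 5000 cells/well were seeded in 96-well plates in recommended growth medium and incubated overnight. Drug in DMSO was added, with 72 h at 37 °C in 5% CO2. MTT reagent was then added for 2 h, and formazan was read as optical density at 570. Data are mean and SD of replicates from a single experiment.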

[5] = Cytotoxicity against human 184A1 after 72 hrs by MTT assay; format: cell-based; conditions: 184A1 cells, read-out: ED50; how it was run: as §2
[6] = test system: SK-BR-3; experiment: Selectivity ratio of ED50 for human vincristine-resistant KBVIN cell to ED50 for human SK-BR-3 cells; format: functional
How it was run: (§3)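 Ratio of the ED50 in the stated line to the ED50 in SK-BR-3. Each ED50 came from the 72 h SRB protein-stain assay in RPMI-1640/10% FBS-grown cells, as the concentration halving net protein increase, averaged over at least two independent determinations.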

[7] = test system: SK-BR-3; experiment: Selectivity ratio of ED50 for human MDA-MB-231 cell to ED50 for human SK-BR-3 cells; format: functional; how it was run: as §3
[8] = Cytotoxicity against human MCF10A after 72 hrs by MTT assay; format: cell-based, MCF-10A; conditions: MCF10A cells, read-out: ED50; how it was run: as §2
[9] = test system: SK-BR-3; experiment: Selectivity ratio of ED50 for human DU145 cell to ED50 for human SK-BR-3 cells; format: functional
[10] = test system: SK-BR-3; experiment: Selectivity ratio of ED50 for human A549 cell to ED50 for human SK-BR-3 cells; format: functional; how it was run: as §3
[11] = test system: SK-BR-3; experiment: Selectivity ratio of ED50 for human KB cell to ED50 for human SK-BR-3 cells; format: functional; how it was run: as §3
[12] = test system: MDA-MB-231; experiment: Cytotoxicity against human MDA-MB-231 after 72 hrs by SRB assay; format: functional; conditions: MDA-MB-231, 72 h, read-out: ED50 (the source's name); how it was run: as §1
[13] = test system: ZR-75-1; experiment: Cytotoxicity against human ZR-75-1 after 72 hrs by SRB assay; format: functional; conditions: ZR-75-1, 72 h, read-out: ED50 (the source's name); how it was run: as §1
[14] = test system: DU-145; experiment: Cytotoxicity against human DU145 after 72 hrs by SRB assay; format: functional; conditions: DU-145, 72 h, read-out: ED50 (the source's name)
[15] = test system: ZR-75-1; experiment: Selectivity ratio of ED50 for human ZR-75-1 cell to ED50 for human SK-BR-3 cells; format: functional; how it was run: as §3
[16] = test system: KB; experiment: Cytotoxicity against human KB after 72 hrs by SRB assay; format: functional; conditions: read-out: ED50 (the source's name); how it was run: as §1

## COc1cc(OC)cc(-c2cc3occ(C)c3c(=O)o2)c1
[1]
  EC50: 0.28 µM
[2]
  EC50: > 69.9 µM
[3]
  EC50: > 69.9 µM
[4]
  EC50: 1 µM
[5]
  CC50 at 72 h: 16.8 µM
[6]
  Ratio ED50: 100
[7]
  Ratio ED50: 100
[8]
  CC50 at 72 h: > 35 µM
[9]
  Ratio ED50: 100
[10]
  Ratio ED50: 100
[11]
  Ratio ED50: 100
[12]
  EC50: > 69.9 µM
[13]
  EC50: 30.8 µM
[14]
  EC50: 65.4 µM
[15]
  Ratio ED50: 100

## Cc1coc2cc(-c3cccc(F)c3)oc(=O)c12
[1]
  EC50: 20.5 µM

## Cc1cccc(-c2cc3occ(C)c3c(=O)o2)c1
[1]
  EC50: 1.5 µM
[2]
  EC50: 40 µM
[3]
  EC50: 53.8 µM
[16]
  EC50: 43.8 µM
[12]
  EC50: > 83.3 µM
[13]
  EC50: 6.3 µM
[14]
  EC50: 24.6 µM

## COc1cc(OC)cc(-c2cc3occ(C)c3c(=S)o2)c1
[1]
  EC50: > 66.2 µM

## COc1ccc(-c2cc3occ(C)c3c(=O)o2)cc1
[1]
  EC50: > 78.1 µM

## Cc1ccc(-c2cc3occ(C)c3c(=O)o2)cc1C
[1]
  EC50: 14.6 µM

## COc1cccc(-c2cc3occ(C)c3c(=O)o2)c1OC
[1]
  EC50: 65 µM

## Cc1coc2cc(-c3ccc(F)cc3)oc(=O)c12
[1]
  EC50: 19.3 µM

## Cc1coc2cc(-c3cccc(O)c3O)oc(=O)c12
[1]
  EC50: 34.1 µM

## COc1ccc(-c2cc3occ(C)c3c(=O)o2)cc1OC
[1]
  EC50: > 69.9 µM

## Cc1cc(C)cc(-c2cc3occ(C)c3c(=O)o2)c1
[1]
  EC50: 22.4 µM

## Cc1coc2cc(-c3ccccc3)oc(=O)c12
[1]
  EC50: 15.5 µM

## Cc1ccc(-c2cc3occ(C)c3c(=O)o2)cc1
[1]
  EC50: > 83.3 µM

## COc1cc(-c2cc3occ(C)c3c(=O)o2)cc(OC)c1OC
[1]
  EC50: 0.44 µM
[2]
  EC50: > 63.3 µM
[3]
  EC50: 63.3 µM
[6]
  Ratio ED50: 100
[7]
  Ratio ED50: 100
[9]
  Ratio ED50: 100
[10]
  Ratio ED50: 100
[11]
  Ratio ED50: 100
[12]
  EC50: > 31.6 µM
[13]
  EC50: 29.1 µM
[14]
  EC50: > 63.3 µM
[15]
  Ratio ED50: 66

## Cc1coc2cc(-c3ccc(O)c(O)c3)oc(=O)c12
[1]
  EC50: 0.47 µM
[2]
  EC50: 23.3 µM
[3]
  EC50: 19.4 µM
[16]
  EC50: 20.2 µM
[12]
  EC50: 22.9 µM
[13]
  EC50: 1.2 µM
[14]
  EC50: 25.6 µM

## Cc1coc2cc(-c3cccc(O)c3)oc(=O)c12
[1]
  EC50: 1.61 µM
[2]
  EC50: 60.3 µM
[3]
  EC50: 68.6 µM
[16]
  EC50: 65.3 µM
[12]
  EC50: > 41.3 µM
[13]
  EC50: 0.9 µM
[14]
  EC50: 82.6 µM

## Cc1coc2cc(-c3cc(O)cc(O)c3)oc(=O)c12
[1]
  EC50: 38.4 µM

## CCOc1cccc(-c2cc3occ(C)c3c(=O)o2)c1
[1]
  EC50: 0.67 µM
[2]
  EC50: > 74.1 µM
[3]
  EC50: 57.8 µM
[16]
  EC50: 64.4 µM
[12]
  EC50: > 37 µM
[13]
  EC50: 2.2 µM
[14]
  EC50: 74.1 µM

## COc1cccc(-c2cc3occ(C)c3c(=O)o2)c1
[1]
  EC50: 2.58 µM
[2]
  EC50: 71.1 µM
[3]
  EC50: 58.2 µM
[12]
  EC50: > 39.1 µM
[13]
  EC50: 5.5 µM
[14]
  EC50: > 78.1 µM

## Cc1cccc2c1ccc1c3occ(C)c3c(=O)oc21
[1]
  EC50: 0.95 µM
[2]
  EC50: > 75.8 µM
[13]
  EC50: 0.9 µM

## COc1cc(OC)cc(-c2cc3oc(C)c(C)c3c(=O)o2)c1
[1]
  EC50: > 66.7 µM

## CCc1coc2cc(-c3cc(OC)cc(OC)c3)oc(=O)c12
[1]
  EC50: 55.6 µM

## Cc1coc2cc(-c3ccc(O)cc3)oc(=O)c12
[1]
  EC50: 36 µM
